In ChEMBL document CHEMBL2034969, “Bioactive carbazole alkaloids from Clausena wallichii roots” (J Nat Prod, 2012):
Values after ≈ are worked out from the molar mass of the structure shown. Active and inactive are the calls of the source. The rule behind the calls is not given here.

Columns and labels:
Staphylococcus aureus [1] = assay: Antibacterial activity against methicillin-resistant Staphylococcus aureus SK1 by broth dilution method; type: functional
Staphylococcus aureus [2] = assay: Antibacterial activity against Staphylococcus aureus TISTR 1466 by broth dilution method; type: functional
Summary of the method: (§1)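 MIC found by 2-fold serial dilution in Mueller Hinton broth following CLSI (2002) recommendations. Test substances dissolved in DMSO. Vancomycin and gentamycin run as reference drugs.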

Escherichia coli = assay: Antibacterial activity against Escherichia coli TISTR 780 by broth dilution method; type: functional; summary of the method: as §1
Salmonella typhimurium = assay: Antibacterial activity against Salmonella typhimurium TISTR 292 by broth dilution method; type: functional, Salmonella enterica subsp. enterica serovar Typhimurium; summary of the method: as §1
KB = assay: Cytotoxicity against human KB cells by resazurin reduction assay; type: functional, cell-based
MCF7 = assay: Cytotoxicity against human MCF7 cells by resazurin reduction assay; type: functional, cell-based
NCI-H187 = assay: Cytotoxicity against human NCI-H187 cells by resazurin reduction assay; type: functional, cell-based
[3] = Homo sapiens, KB, read-out: IC50
[4] = Homo sapiens, MCF7, read-out: IC50
[5] = Homo sapiens, NCI-H187, read-out: IC50
[6] = Salmonella enterica subsp. enterica serovar Typhimurium

Row | Compound | MIC (Staphylococcus aureus [1]) | MIC (Staphylococcus aureus [2]) | MIC (Escherichia coli) | MIC (Salmonella typhimurium; Salmonella enterica) [µg/mL] | IC50 (KB; [3]) [µM] | IC50 (MCF7; [4]) [µM] | IC50 (NCI-H187; [5]) [µM] | IC50 (KB; kb) | IC50 (MCF7; mcf7) | IC50 (NCI-H187; nci-h187) | MIC (Salmonella typhimurium; [6])
1 | COc1cc2[nH]c3ccccc3c2cc1O | inactive | inactive | 128 µg/mL (≈ 600 µM) | 128 (≈ 600 µM) | 213 | 31.4 | 27.4 |  |  |  | 
2 | COC(=O)c1ccc2[nH]c3ccccc3c2c1 | inactive | inactive | 128 µg/mL (≈ 568 µM) | 128 (≈ 568 µM) | 59.7 | 170 | 95.8 |  |  |  | 
3 | COc1ccc2c(c1)[nH]c1cc(O)c(C=O)cc12 | 128 µg/mL (≈ 531 µM) | inactive | inactive | 128 (≈ 531 µM) | 181 | 69.1 | 45.9 |  |  |  | 
4 | COc1ccc2c(c1)[nH]c1c(CC=C(C)C)c(O)c(C=O)cc12 | inactive | inactive | 128 µg/mL (≈ 414 µM) | 128 (≈ 414 µM) |  | 53.9 | 42.3 | Not Active |  |  | 
5 | CC(C)=CCc1c(O)c(C=O)cc2c1[nH]c1cc(O)ccc12 [7-HYDROXYHEPTAPHYLLINE] | 4 µg/mL (≈ 13.5 µM) | 8 µg/mL (≈ 27.1 µM) | 64 µg/mL (≈ 217 µM) | 64 (≈ 217 µM) | 107 |  | 19.6 |  | Not Active |  | 
6 | CC1(C)C=Cc2c(ccc3[nH]c4cc(O)c(C=O)cc4c23)O1 [CLAURAILAS D] | 128 µg/mL (≈ 436 µM) | inactive | 64 µg/mL (≈ 218 µM) | 128 (≈ 436 µM) | 293 | 66.1 | 60.8 |  |  |  | 
7 | Cc1cc2c([nH]c3ccc4c(c32)C=CC(C)(C)O4)c(-c2c(O)c(C)cc3c2[nH]c2ccc4c(c23)C=CC(C)(C)O4)c1O [CLAUSENAWALLINE A] | 128 µg/mL (≈ 230 µM) | 64 µg/mL (≈ 115 µM) | inactive | 128 (≈ 230 µM) |  |  |  |  |  |  | 
8 | COc1cc2[nH]c3c(CC=C(C)C)c(O)c(C=O)cc3c2c(-c2cc3c(cc2O)[nH]c2ccccc23)c1O [CLAUSENAWALLINE B] | 16 µg/mL (≈ 31.6 µM) | 8 µg/mL (≈ 15.8 µM) | 128 µg/mL (≈ 253 µM) | 128 (≈ 253 µM) |  |  |  |  |  |  | 
9 | Cc1cc2c([nH]c3ccc4c(c32)C=CC(C)(C)O4)c2c1OC(C)(C)C=C2 [CLAUSENAWALLINE C] | inactive | inactive | 128 µg/mL (≈ 371 µM) | 128 (≈ 371 µM) |  |  |  | Not Active | Not Active | Not Active | 
10 | COc1ccc2c(c1)[nH]c1cc(OC)c(O)cc12 [CLAUSENAWALLINE D] | inactive | inactive | 128 µg/mL (≈ 526 µM) | 128 (≈ 526 µM) |  |  |  |  |  |  | 
11 | COc1cc2[nH]c3ccc(O)c(-c4c(O)c(C)cc5c4[nH]c4ccc6c(c45)C=CC(C)(C)O6)c3c2cc1C [CLAUSENAWALLINE E] | 8 µg/mL (≈ 15.9 µM) | 8 µg/mL (≈ 15.9 µM) | 128 µg/mL (≈ 254 µM) | 128 (≈ 254 µM) |  |  |  |  |  |  | 
12 | COC(=O)c1cc2c([nH]c3ccccc32)c(O)c1-c1c(O)c(C=O)cc2c1[nH]c1cc(OC)ccc12 [CLAUSENAWALLINE F] | 64 µg/mL (≈ 133 µM) | 64 µg/mL (≈ 133 µM) | 128 µg/mL (≈ 266 µM) |  | 10.2 | 62.3 | 4.5 |  |  |  | inactive
13 | COC(=O)c1ccc2[nH]c3cc(OC)ccc3c2c1 [CLAUSINE C] | inactive | inactive | inactive | 128 (≈ 501 µM) |  |  |  | Not Active | Not Active | Not Active | 
14 | COC(=O)c1cc2c(cc1OC)[nH]c1ccccc12 [CLAUSINE L] | inactive | inactive | 128 µg/mL (≈ 501 µM) | 128 (≈ 501 µM) |  |  |  | Not Active | Not Active | Not Active | 
15 | COC(=O)c1cc2c(cc1OC)[nH]c1cc(OC)ccc12 [CLAUSZOLINE C] | inactive | inactive | 128 µg/mL (≈ 449 µM) | 128 (≈ 449 µM) |  |  |  | Not Active | Not Active | Not Active | 
16 | COc1ccc2c(c1)[nH]c1ccc(C=O)cc12 [CLAUSZOLINE K] | 128 µg/mL (≈ 568 µM) | inactive | 128 µg/mL (≈ 568 µM) |  |  |  |  | Not Active | Not Active | Not Active | inactive
17 | COc1cccc2c1C(=O)c1c(O)c3c(c(O)c1C2=O)C[C@@](O)(C(=O)CO)C[C@@H]3O[C@H]1C[C@H](N)[C@H](O)[C@H](C)O1 [DOXORUBICIN] |  |  |  |  | 1.7 | 16.8 | 0.1 |  |  |  | 
18 | Cc1c2ccncc2c(C)c2c1[nH]c1ccccc12 [ELLIPTECINE] |  |  |  |  | 5.2 |  | 3.1 |  |  |  | 
19 | COc1cc2[nH]c3ccccc3c2cc1C=O [GLYCOSININE] | 128 µg/mL (≈ 568 µM) | inactive | inactive | 128 (≈ 568 µM) | 103 | 111 | 18.2 |  |  |  | 
20 | Cc1cc2c([nH]c3ccccc32)c2c1OC(C)(C)C=C2 [GRINIMIBINE] | inactive | inactive | 128 µg/mL (≈ 486 µM) |  | 263 | 28.8 | 58.9 |  |  |  | inactive
21 | CC(C)=CCc1c(O)c(C=O)cc2c1[nH]c1ccccc12 [HEPTAPHYLLINE] | inactive | inactive | 128 µg/mL (≈ 458 µM) | 128 (≈ 458 µM) | 94.2 | 171 | 20.2 |  |  |  | 
22 | COc1ccc2c(c1)[nH]c1cc(OC)c(C=O)cc12 [LANSINE] | inactive | inactive | 128 µg/mL (≈ 501 µM) |  |  |  |  | Not Active | Not Active | Not Active | inactive
23 | O=Cc1cc2c(cc1O)[nH]c1ccccc12 [MUKONAL] | 64 µg/mL (≈ 303 µM) | inactive | 128 µg/mL (≈ 606 µM) | 128 (≈ 606 µM) |  |  |  | Not Active | Not Active | Not Active | 
24 | COC(=O)c1cc2c(cc1O)[nH]c1ccccc12 [MUKONIDINE] | 64 µg/mL (≈ 265 µM) | 64 µg/mL (≈ 265 µM) | 128 µg/mL (≈ 531 µM) | 32 (≈ 133 µM) |  | 205 | 134 | Not Active |  |  | 
25 | CN[C@H](CC(C)C)C(=O)N[C@H]1C(=O)N[C@@H](CC(N)=O)C(=O)N[C@H]2C(=O)N[C@H]3C(=O)N[C@H](C(=O)N[C@H](C(=O)O)c4cc(O)cc(O)c4-c4cc3ccc4O)[C@H](O)c3ccc(c(Cl)c3)Oc3cc2cc(c3O[C@@H]2O[C@H](CO)[C@@H](O)[C@H](O)[C@H]2O[C@H]2C[C@](C)(N)[C@H](O)[C@H](C)O2)Oc2ccc(cc2Cl)[C@H]1O [VANCOMYCIN] |  | 0.25 µg/mL (≈ 0.173 µM) |  |  |  |  |  |  |  |  | 
26 | GENTAMICIN |  |  | 0.25 µg/mL |  |  |  |  |  |  |  | 0.125 µg/mL
